Results as given in ChEMBL document CHEMBL4261577, “CureCuma-cationic curcuminoids with improved properties and enhanced antimicrobial photodynamic activity” (Eur J Med Chem, 2018).
Activity calls are given as the source filed them. No cut-off for these calls is given here.

Columns and labels:
[1] = Photodegradation of compound in water at 10 uM in presence of LED illumination at 5.6 J/cm'2 for 10 mins by UV/VIS/NIR spectrometer; format: physicochemical; conditions: read-out: Drug degradation
How it was run: (§1)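 10 µM in water in a 1 cm quartz cuvette, illuminated at 435 nm with the bacterial-testing LED (9.4 mW/cm²); absorption spectra taken at set time intervals, chromophore band 380–460 nm followed; half-life from extrapolation.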

[2] = n-Octanol/sorensen buffer partition coefficient, log D of compound at 50 uM at pH 7 after 10 mins by shake-flask method; format: physicochemical
How it was run: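 Shake-flask at 25 °C: 50 µM photosensitizer in 10 mM Sörensen buffer pH 6.8 vigorously mixed with equal volume n-octanol for 10 min, phases separated by centrifugation; aqueous-phase absorbance before and after partitioning gives the coefficient.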

[3] = Induction of reactive oxygen species formation assessed as singlet oxygen quantum yield at 2 uM measured over 20 mins by luminescence assay; format: functional; conditions: in the assay text read “over 50 secs” for “over 20 mins”
How it was run: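 Singlet oxygen luminescence at 1270 nm from a 2 µM solution compared against TMPyP (0.5 µM) as reference, relating absorbed energy to emission; excitation at 405 nm with a tunable laser at 107, 162, 255 and 283 mW for 50 s each.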

[4] = Drug level in 0.1 M phosphate buffer treated with curcumin at pH 7.2 at 37 degC after 30 mins by HPLC method; format: physicochemical; conditions: pH 7.2, 0.5 h
[5] = Aggregating behavior of compound up to 1 mM by UV-Vis spectroscopic analysis; format: physicochemical
How it was run: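 UV-Vis absorption spectra in H2O over 100–1000 µM; dimerization judged from spectral changes within error margins.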

[6] = Half life of compound in water at 10 uM in presence of LED illumination at 9.4 mW/cm'2 by UV/VIS/NIR spectrometer; format: physicochemical; how it was run: as §1
[7] = system: Escherichia coli; test: Photodynamic antibacterial activity against Escherichia coli ATCC 25922 assessed as CFU log reduction at 10 uM irradiated for 5 to 25 mins in presence of LED light at 33.8 J/cm2 and measured after 24 hrs relative to control; format: functional
How it was run: (§2)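 E. coli ATCC25922 grown overnight at 37 °C (175 rpm) in Todd-Hewitt broth + 0.3% yeast extract, diluted to A 0.05, grown 2 h (A600 0.3–0.45), pelleted and resuspended in DPBS; incubated with photosensitizer 5 or 25 min at 37 °C, illuminated with 435 nm LED array (9.4 mW/cm², 33.8 J/cm²) while shaken; serial dilutions plated, CFU counted after overnight 37 °C. Log reduction versus untreated, unilluminated control; ≥3 biological replicates; detection limit 10 CFU/mL.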

[8] = system: Escherichia coli; test: Photodynamic antibacterial activity against Escherichia coli ATCC 25922 assessed as CFU log reduction irradiated for 1.5 mins in presence of 0.85 J/cm2 and measured after 24 hrs; format: functional; conditions: ATCC 25922, light or radiation study, read-out: MBC99.9
[9] = Stability of compound in diluted HCl at 50 uM after 4 hrs by UV-Vis spectrophotometric method; format: physicochemical; conditions: buffer
How it was run: (§3)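 UV-Vis spectra recorded after 4 h incubation in buffer solutions at different pH values, acidic down to pH 2 and alkaline above pH 10.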

[10] = system: Staphylococcus aureus; test: Photodynamic antibacterial activity against Staphylococcus aureus ATCC 25923 assessed as CFU log reduction at 50 uM irradiated for 5 mins in presence of blueV lamp irradiation at 5.3 J/cm2 and measured after 24 hrs; format: functional
How it was run: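 S. aureus ATCC25923 grown aerobically at 37 °C in Mueller-Hinton broth, pelleted and resuspended in distilled water to OD600 0.6 (~10^8 cells/mL); incubated 1 min with photosensitizer in 96-well plates, irradiated with BlueV source (390–460 nm, 20 mW/cm²) to 5.3 J/cm²; CFU by Miles-Misra on Mueller-Hinton agar after 24 h at 37 °C; log reduction versus untreated control; ≥3 replicates.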

[11] = system: Escherichia coli; test: Photodynamic antibacterial activity against Escherichia coli ATCC 25922 assessed as CFU log reduction at 10 uM irradiated for 2.5 mins in presence of 1.41 J/cm2 and measured after 24 hrs; format: functional
[12] = system: Escherichia coli; test: Photodynamic antibacterial activity against Escherichia coli ATCC 25922 assessed as CFU log reduction irradiated for 5 to 25 mins in presence of LED light at 33.8 J/cm2 and measured after 24 hrs; format: functional; conditions: ATCC 25922, light or radiation study, read-out: MBC99.9; how it was run: as §2
[13] = Photodegradation of compound in water at 10 uM in presence of LED illumination at 16.9 J/cm'2 for 30 mins by UV/VIS/NIR spectrometer; format: physicochemical; conditions: read-out: Drug degradation; how it was run: as §1
[14] = system: Escherichia coli; test: Dark toxicity in Escherichia coli ATCC 25922 assessed as decrease in viable cells at 10 uM; format: organism-based; conditions: in vivo
How it was run: (§4)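 E. coli ATCC25922 prepared as for phototoxicity (2 h subculture, DPBS resuspension), incubated with photosensitizer at 37 °C, 175 rpm, but kept in foil-wrapped plates without illumination; CFU counted from serial dilutions on Todd-Hewitt/yeast extract agar after overnight 37 °C, compared against untreated, unilluminated control; three biological replicates.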

[15] = Stability of compound in diluted NaOH at 50 uM after 4 hrs by UV-Vis spectrophotometric method; format: physicochemical; how it was run: as §3
[16] = system: Escherichia coli; test: Dark toxicity in Escherichia coli ATCC 25922 assessed as decrease in viable cells at 50 uM relative to control; format: organism-based; conditions: in vivo; how it was run: as §4
[17] = system: Escherichia coli; test: Photodynamic antibacterial activity against Escherichia coli ATCC 25922 assessed as CFU log reduction at 100 uM complexed with PVP in presence of LED irradiation at LED light at 33.8 J/cm2 relative to control; format: functional
[18] = system: Escherichia coli; test: Photodynamic antibacterial activity against Escherichia coli ATCC 25922 assessed as reduction in bacterial burden at 50 uM complexed with PVP in presence of LED irradiation at LED light at 33.8 J/cm2; format: functional, organism-based
[19] = Aggregating behavior of compound at 1 to 2 mM by NMR analysis; format: physicochemical; conditions: 2000 µM
How it was run: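 1H NMR in D2O at 20, 10, 5, 2 and 1 mM; aggregation judged from signal shifts and multiplet changes in the aromatic region (6.5–8 ppm), referenced to external TMS, 400 MHz.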

[20] = Stability of compound in DMSO-d6 at 10 mM incubated up to 130 degC measured after > 10 mins by NMR method; format: physicochemical; conditions: 10000 µM
How it was run: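 1H NMR at 10 mM heated stepwise from room temperature through 40–130 °C in 10 °C steps, then cooled back to room temperature; aggregation/stability judged from aromatic-region shifts; external TMS reference, 400 MHz.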

| Compound | degraded at 10 min, 10 µM [1] [%] | logD at 10 min, 50 µM [2] | Activity [3] [%] | other results |
| --- | --- | --- | --- | --- |
| Cl.Cl.NCCOc1ccc(/C=C/C(=O)CC(=O)/C=C/c2ccc(OCCN)cc2)cc1 | < 10 | -0.9 | < 1 | – |
| COc1cc(C=O)ccc1O [VANILLIN] | – | – | – | Drug metabolism [4]: Metabolite_Detected |
| COc1cc(/C=C/C(=O)CC(=O)/C=C/c2ccc(OCCOCCN)c(OC)c2)ccc1OCCOCCN.Cl.Cl | < 10 | -1.6 | < 1 | – |
| CC(C)=O [ACETONE] | – | – | – | Drug metabolism [4]: Metabolite_Detected |
| COc1cc(OCCN)ccc1/C=C/C(=O)CC(=O)/C=C/c1ccc(OCCN)cc1OC.Cl.Cl | < 10 | -1.1 | < 1 | – |
| Cl.Cl.Cl.Cl.NCCOc1ccc(/C=C/C(=O)CC(=O)/C=C/c2ccc(OCCN)c(OCCN)c2)cc1OCCN | < 10 | < -2 | < 1 | Activity [5]: Active; half-life at 10 µM [6]: 1 h; Activity [7]: 5 deltalog10CFU/ml; MBC [8]: 10 µM; Stability [9]: Stable; log reduction [10]: 5.3 log10 CFU/mL; Activity [11]: >5 deltalog10CFU/ml; MBC [12]: 5 µM; degraded at 0.5 h, 10 µM [13]: 20%; Activity [14]: Non-Toxic; Stability [15]: Unstable; Activity [16]: 1 deltalog10CFU/ml |
| COc1cc(/C=C/C(=O)CC(=O)/C=C/c2ccc(O)c(OC)c2)ccc1O [CURCUMIN] | – | – | – | Activity [17]: 0.3 deltalog10CFU/ml; Activity [18]: inactive |
| COc1cc(/C=C/C(=O)CC(=O)/C=C/c2ccc(OCCN)c(OC)c2)ccc1OCCN.Cl.Cl | < 10 | -1.2 | < 1 | Stability [9]: Stable; log reduction [10]: 5.2 log10 CFU/mL; Activity [19]: Active; Activity [14]: Non-Toxic; Stability [15]: Unstable; Activity [16]: 0.5 deltalog10CFU/ml |
| Cl.Cl.NCCCOc1ccc(/C=C/C(=O)CC(=O)/C=C/c2ccc(OCCCN)c(OCc3ccccc3)c2)cc1OCc1ccccc1 | < 10 | -0.6 | < 1 | – |
| Cl.Cl.Cl.Cl.Cl.Cl.NCCOc1cc(/C=C/C(=O)CC(=O)/C=C/c2cc(OCCN)c(OCCN)c(OCCN)c2)cc(OCCN)c1OCCN | < 10 | < -2 | < 1 | – |
| Cc1cc(/C=C/C(=O)CC(=O)/C=C/c2ccc(OCCN)c(C)c2)ccc1OCCN.Cl.Cl | < 10 | -0.8 | < 1 | Stability [20]: Stable |
